# Statin myotox sup – protects C2C12 myotubes from simvastatin toxicity; ATP luminescence, 48 h; scaled: DMSO 0, geranylgeraniol control 100; rescue of ATP level, % at 7.49 µM; actives 0.78% (n = 330,000); AID 602340;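 active means mean ATP rescue above about 67%, or every replicate alone reaching that limit, limit read from the data, passing the limit was not always enough; inconclusive means no clear call, values can overlap the other calls; inactive means mean under the limit and some replicate under it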;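 further: myotubes were challenged with 10 µM simvastatin during compound exposure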
# Cneo AK release – causes C. neoformans cell lysis; actives 0.2% (n = 360,000); adenylate kinase release luminescence, 4 h; normalised: neutral wells 0, clomiphene wells 100; lysis activity, % at 15 µM; AID 651654;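 active means mean lysis activity across replicates of at least 80%, whatever share of replicates individually reach that level; inactive means mean lysis activity below 80%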
#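 Material – log-phase Cryptococcus neoformans yeast cells · Input – 5 × 10^6 yeast cells/mL · Medium – fresh YPD growth medium · Doses – single compound concentration per well · Timing – static 4 h at 37 °C with compound, 1 h detection · Detection – adenylate kinase release luminescence · Read-out – signal increase indicating cell lysis · Control set – Clomiphene as positive lysis control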
# SUMO Mot1 rescue – blocks SUMOylation pathway, rescuing yeast Mot1-301 growth; actives 1% (n = 320,000); growth rescue, % at 18.8 µM; S. cerevisiae Mot1-301 growth rescue, ATP luminescence, 38.5C; percent above DMSO median, 100 means doubled;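 active means every valid replicate shows activation above 250% relative to neutral control wells; inactive means the rest, any valid replicate at or below 250%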;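 further: OY570 slx delta 5 strain wells were the positive control but not used for scaling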
# Yeast Mot1 SUMO – inhibits SUMO pathway, affecting Mot1-301 yeast growth; AID 493004; S. cerevisiae Mot1-301 galactose growth, ATP luminescence, 24 h; -100 = growth of slx-deleted rescue strain; growth activity, percent, % at 42 µM; shares compounds with SUMO Mot1 rescue; 2,300 tested, under 10 active;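 active means Signal drops as the depositor expects, and the fitted half-maximal dose is no more than ten times the top valid tested dose; inconclusive means Poor fit, or a flat curve whose signal drops by 30% to 70%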;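 further: more negative values mean stronger growth rescue toward the control strain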
# Starred values were filed as active, the others as inactive; ? = inconclusive; . = no result given; + = active, no number; [ ] = dose if it differs, or a comment. Sampled rows, rich in hits. Any-hit rate of the full collection: about 1.5%.
SMILES,Statin myotox sup,Cneo AK release,SUMO Mot1 rescue,Yeast Mot1 SUMO
Cc1cccn2c(=O)c3cc(C(=O)NCCc4ccccc4)sc3nc12,-45,1,798*,0
CC(C)(C)NC(=O)C(=O)NCc1ccccn1,2,3,3,.
Cc1nc2c(C(=O)NCc3ccco3)cnn2c(C)c1Cc1ccc(F)cc1Cl,42,-3,-2,.
N#C[C@@H]1[C@H](c2ccc(-c3ccccc3F)cc2)[C@H](CO)N1C(=O)Cc1ccccc1,17,1,.,.
Cc1ccc(CNC(=O)CCNS(=O)(=O)c2ccc(C)cc2)cc1,22,0,-19,.
COCC(=O)Nc1ccc2c(c1)[C@H]1C[C@H](CC(=O)N[C@H](C)c3ccccc3)O[C@@H](CO)[C@H]1O2,4,0,.,.
O=C(Cc1cccs1)Nc1cccc(-c2nnc(-c3ccco3)o2)c1,-1,0,522*,-1
CN(C)C(CNC(=O)CNC(=O)c1ccc(Br)cc1)c1ccccc1 (configuration not stated),14,1,599*,0
OCC1(Cc2cccc(Cl)c2)CCCN(Cc2ccc(F)c(F)c2)C1 (configuration not stated),-11,-1,382*,-1
CC1=C(C)CS(=O)N(S(=O)(=O)c2ccc(Cl)cc2)C1 (configuration not stated),16,8,724*,-1
Cc1ccc(C(=O)c2sc3c(c2N)c(=O)[nH]c(=O)n3CCc2ccccc2)cc1,.,.,12,.
C[C@H](CO)N1C[C@H](C)[C@@H](CN(C)C(=O)c2ccncc2)Oc2ncc(C3=CCCCC3)cc2C1=O,4,-4,.,.
CCC(=O)N1C[C@@H](C)[C@H](OC)CN(C)C(=O)c2cc(NC(=O)c3cc(C)on3)ccc2OC[C@H]1C,8,.,.,.
C[C@H](CO)N1C[C@H](C)[C@H](CN(C)C(=O)c2ccncc2)Oc2cc(/C=C/c3ccccc3)ccc2S1(=O)=O,0,-3,.,.
Nc1nc(NC(=O)c2ccccc2)nn1-c1ccccc1,20,1,73,.
C[C@H]1CN([C@@H](C)CO)C(=O)c2ccccc2-c2ccccc2CO[C@@H]1CN(C)C(=O)Nc1ccccc1,7,2,.,.
Cc1cnc(C(=O)OCC(=O)Nc2ccc(C)c(S(=O)(=O)N(C)C)c2)cn1,.,.,669*,1
CC(C)C(=O)Nc1ccc(NC(=S)NC(=O)c2ccccc2F)cc1,.,0,495*,0
COC(=O)c1nnn(-c2ccccc2)c1N,0,-3,-10,.
Cc1ccccc1-c1ccc([C@@H]2[C@@H](CO)N3CCCCN(S(C)(=O)=O)C[C@@H]23)cc1,4,0,.,.
COc1cccc(Nc2nc(C)nc3c2oc2ccccc23)c1,2,0,451*,-1
COc1ccccc1-c1cnc2c(c1)C(=O)N([C@@H](C)CO)C[C@H](C)[C@H](CN(C)Cc1cncnc1)O2,1,-1,.,.
CCOC(=O)C1=C(C)NC(=O)CC1c1cc2c(cc1[N+](=O)[O-])OCO2 (configuration not stated),6,0,937*,-1
COc1ccc(NC(=O)N(C)C[C@@H]2OCCCC[C@@H](C)Oc3ccc(NS(=O)(=O)c4ccccc4)cc3C(=O)N([C@H](C)CO)C[C@H]2C)cc1,.,1,.,.
COc1ccc(C)cc1NC(=O)CC1COc2ccccc2O1 (configuration not stated),-2,2,-11,.
SMILES,Statin myotox sup,Cneo AK release,SUMO Mot1 rescue,Yeast Mot1 SUMO
CN1CCCC(n2nc(Cc3ccc(Cl)cc3)c3ccccc3c2=O)CC1 (configuration not stated),-16,1,396*,0
O=C(C[n+]1ccc(C(=O)N/N=C/c2ccc(Cl)cc2Cl)cc1)c1ccccc1,-12,1,712*,0
Cc1noc(C)c1NC(=O)Nc1cccc2c1O[C@@H](CN(C)C(=O)NC1CCCCC1)[C@H](C)CN([C@@H](C)CO)C2=O,15,7,.,.
CCCCCCC(=O)N(O)C1CC(=O)N(c2ccc(F)cc2)C1=O (configuration not stated),.,-1,194,.
C[C@H]1CN([C@@H](C)CO)S(=O)(=O)c2ccc(-c3ccc(F)cc3)cc2O[C@H]1CN(C)C(=O)C1CC1,-4,.,.,.
CN1C[C@@H]2[C@H](c3ccccc31)[C@H](CO)N2C(=O)c1ccccn1,18,-2,.,.
O=c1cc(-c2ccc(O)cc2)oc2ccccc12,24,1,-2,.
NC(=O)c1ncc(C(F)(F)F)cc1Oc1cccc(F)c1,10,0,17,.
CCC(=O)N(Cc1cc(=O)[nH]c2ccccc12)c1ccccc1,8,-3,-4,.
COc1ccc(NC(=O)N(C)C[C@H]2OCCCC[C@@H](C)Oc3ccc(NC(=O)CCC(F)(F)F)cc3C(=O)N([C@H](C)CO)C[C@H]2C)cc1,20,-3,.,.
O=C(C1CCN(C2CC(=O)N(c3cccc(Cl)c3)C2=O)CC1)N1CCCC1 (configuration not stated),.,0,417*,-1
C[C@@H]1CCCCO[C@@H](CN(C)S(=O)(=O)c2cccs2)[C@H](C)CN([C@@H](C)CO)C(=O)c2cc(NC(=O)Nc3ccc(C(F)(F)F)cc3)ccc2O1,-42,-1,.,.
C/C=C/c1ccc([C@@H]2[C@@H](CO)N(C(=O)C3CC3)[C@H]2CN(C)C(=O)C2CC2)cc1,-10,-2,.,.
Cc1ccc(S(=O)(=O)Nc2ccc3c(c2)C(=O)N([C@H](C)CO)C[C@H](C)[C@@H](CN(C)Cc2ccccc2)OCCCC[C@@H](C)O3)cc1,.,1,.,.
O=C(O)CSc1ncnc2sc(-c3ccccc3)cc12,.,.,525*,0
CC1CCN(S(=O)(=O)c2ccc(C(=O)Nc3nnc(-c4ccco4)o3)cc2)CC1,-11,1,1,.
CCn1nccc1C(=O)Nc1nccs1,.,4,706*,0
COCC(C)n1c(SCC(=O)NC(=O)Cc2ccccc2)nc2ccccc2c1=O (configuration not stated),4,0,2,.
O=C(NCC1CCCO1)C1CC(c2ccc(Cl)c(Cl)c2)=NO1 (configuration not stated),-11,0,870*,0
CO[C@H]1CN(C)C(=O)c2ccc(NC(C)=O)cc2OC[C@@H](C)N(C(=O)Cc2ccccn2)C[C@@H]1C,-3,-5,.,.
Cc1ccc(C(=O)O/N=C(\N)c2cccc([N+](=O)[O-])c2)cc1,-34,-13,-15,.
C[C@@H]1CN([C@H](C)CO)C(=O)c2cc(C#CC(C)(C)O)cnc2O[C@H]1CN(C)Cc1cncnc1,-16,-4,.,.
O=C(c1cccnc1)N1CCCC(Nc2ccc(F)cc2)C1 (configuration not stated),-15,1,595*,0
CCCC(=O)Nc1ccc2c(c1)C(=O)N(C)[C@H]1CC[C@H](CC(=O)NCc3ccccc3Cl)O[C@H]1CO2,-1,3,.,.
Cc1ccc(S(=O)(=O)N2[C@@H](c3ccccc3)C(C(=O)O)=CC[C@H]2c2ccc(Cl)cc2)cc1,-1,-7,377*,-1
O=C(OCC(=O)N1CCN(C(=O)c2ccco2)CC1)c1ccc(Cl)cc1,3,0,11,.
CCOC(=O)CCC(=O)NCc1ccc2[nH]c(C)cc2c1,-14,3,-5,.
CCCn1c(/N=C/c2ccccc2O)nc2ccccc21,-18,1,181,.
CCC(C)(C(=O)NC1CCCC1)N(C(=O)c1ccccn1)c1ccc(C)cc1 (configuration not stated),.,0,653*,0
CC(=O)N1[C@H](CNC(=O)CN2CCOCC2)[C@@H](c2ccccc2)[C@@H]1CO,-13,0,.,.
